The results in this text go back to ChEMBL document CHEMBL4049407, “Positional Scanning Identifies the Molecular Determinants of a High Affinity Multi-Leucine Inhibitor for Furin and PACE4” (J Med Chem, 2017).

Activity calls are given as the source filed them. The rule behind the calls is not given here. Peptide text beside a SMILES is read from it. * marks the point of attachment. NH(4-amidinobenzyl) = N=C(N)c1ccc(CN*)cc1

One test has as its target Furin (Homo sapiens, UniProt P09958). Briefly: Inhibition of recombinant human furin expressed in drosophila S2 cells using pyrGlu-Arg-Thr-Lys-Arg-7-amido-4-methylcoumarin as substrate after 60 mins by spectrofluorometry method. The class given is cell-based. In short, it runs like this: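 Human recombinant purified furin at 2 units/100 µL (0.54 nM), in 100 mM HEPES pH 7.5, 1 mM CaCl2, 1 mM β-mercaptoethanol, 1.8 mg/mL BSA. His-containing peptides run instead in 20 mM BisTris pH 6.5 with the same additives. Substrate 100 µM, KM 5.04 µM. Inhibitor 1 nM to 10 µM; 60 min at 37°C. Fluorescence ex 370 / em 460 nm. Ki by Morrison equation; triplicate experiments, mean ± SD.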

For a further test, the species on record is Homo sapiens. Nature of the test: Selectivity index, ratio of Ki for recombinant human furin expressed in drosophila S2 cells to Ki for recombinant human PACE4 expressed in drosophila S2 cells. The class given is cell-based. In short, it runs like this:
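Ratio Ki(furin)/Ki(PACE4). […] PACE4 buffer was BisTris pH 6.5; furin buffer was HEPES pH 7.5, or BisTris pH 6.5 for His peptides. Ki fitted by Morrison equation from three independent experiments.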

Another test deals with DU-145. Nature of the test: Antiproliferative activity against human DU145 cells assessed as reduction in metabolic activity at 25 to 100 uM after 72 hrs by MTT assay. The test is classed as functional, cell-based. In short, it runs like this:
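First-pass MTT screen of each library peptide on DU145 cells (RPMI 1640, 5% FBS, 1500 cells/well, poly-L-lysine plates). Peptides added 24 h after seeding at 25, 50 and 100 µM in fresh serum medium for 72 h. MTT 1 mg/mL for 4 h; 2-propanol HCl solubilisation. Activity normalised to water vehicle. Mean ± SEM of at least two independent experiments.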
Background: Tetrazolium dyes change colour on reduction, which living cells bring about.

The target of test [1] is T1, Proprotein convertase subtilisin/kexin type 6 (Homo sapiens, UniProt P29122).
T1 sequence (P29122 whole entry): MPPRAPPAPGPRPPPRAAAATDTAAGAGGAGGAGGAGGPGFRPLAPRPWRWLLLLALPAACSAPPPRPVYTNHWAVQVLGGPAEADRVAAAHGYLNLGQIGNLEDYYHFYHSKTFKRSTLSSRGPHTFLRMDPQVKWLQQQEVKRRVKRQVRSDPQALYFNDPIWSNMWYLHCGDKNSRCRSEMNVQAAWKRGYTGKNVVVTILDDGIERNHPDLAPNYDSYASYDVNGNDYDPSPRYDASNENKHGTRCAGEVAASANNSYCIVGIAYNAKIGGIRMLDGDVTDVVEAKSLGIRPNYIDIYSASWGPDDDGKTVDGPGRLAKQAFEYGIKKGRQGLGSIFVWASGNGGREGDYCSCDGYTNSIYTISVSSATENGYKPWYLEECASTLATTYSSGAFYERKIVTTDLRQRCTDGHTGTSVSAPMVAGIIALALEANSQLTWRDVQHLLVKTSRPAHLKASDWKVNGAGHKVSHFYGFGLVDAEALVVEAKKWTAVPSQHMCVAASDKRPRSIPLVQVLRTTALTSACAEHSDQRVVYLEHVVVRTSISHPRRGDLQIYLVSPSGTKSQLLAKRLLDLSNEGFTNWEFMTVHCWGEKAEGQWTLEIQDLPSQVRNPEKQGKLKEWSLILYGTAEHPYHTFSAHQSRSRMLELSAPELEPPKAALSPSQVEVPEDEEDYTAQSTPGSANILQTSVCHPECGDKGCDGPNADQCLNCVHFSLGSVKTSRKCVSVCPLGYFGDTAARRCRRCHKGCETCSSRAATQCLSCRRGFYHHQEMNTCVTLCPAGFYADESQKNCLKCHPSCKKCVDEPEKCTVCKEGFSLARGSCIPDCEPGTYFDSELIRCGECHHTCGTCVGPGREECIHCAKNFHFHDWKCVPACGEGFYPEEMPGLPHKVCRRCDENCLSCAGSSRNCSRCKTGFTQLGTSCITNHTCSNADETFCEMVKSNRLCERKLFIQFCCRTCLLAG
Nature of the test: Inhibition of recombinant human PACE4 expressed in drosophila S2 cells using pyrGlu-Arg-Thr-Lys-Arg-7-amido-4-methylcoumarin as substrate after 60 mins by spectrofluorometry method. The class given is cell-based. In short, it runs like this:
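Human recombinant purified PACE4 at 2 units/100 µL (20.18 nM), in 20 mM BisTris pH 6.5, 1 mM CaCl2, 1.8 mg/mL BSA. Substrate 100 µM, KM 4.035 µM. Inhibitor 1 nM to 10 µM; 60 min at 37°C. Fluorescence ex 370 / em 460 nm. Ki by Morrison tight-binding equation; three independent experiments, mean ± SD.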

Chain of Furin (P09958 whole entry): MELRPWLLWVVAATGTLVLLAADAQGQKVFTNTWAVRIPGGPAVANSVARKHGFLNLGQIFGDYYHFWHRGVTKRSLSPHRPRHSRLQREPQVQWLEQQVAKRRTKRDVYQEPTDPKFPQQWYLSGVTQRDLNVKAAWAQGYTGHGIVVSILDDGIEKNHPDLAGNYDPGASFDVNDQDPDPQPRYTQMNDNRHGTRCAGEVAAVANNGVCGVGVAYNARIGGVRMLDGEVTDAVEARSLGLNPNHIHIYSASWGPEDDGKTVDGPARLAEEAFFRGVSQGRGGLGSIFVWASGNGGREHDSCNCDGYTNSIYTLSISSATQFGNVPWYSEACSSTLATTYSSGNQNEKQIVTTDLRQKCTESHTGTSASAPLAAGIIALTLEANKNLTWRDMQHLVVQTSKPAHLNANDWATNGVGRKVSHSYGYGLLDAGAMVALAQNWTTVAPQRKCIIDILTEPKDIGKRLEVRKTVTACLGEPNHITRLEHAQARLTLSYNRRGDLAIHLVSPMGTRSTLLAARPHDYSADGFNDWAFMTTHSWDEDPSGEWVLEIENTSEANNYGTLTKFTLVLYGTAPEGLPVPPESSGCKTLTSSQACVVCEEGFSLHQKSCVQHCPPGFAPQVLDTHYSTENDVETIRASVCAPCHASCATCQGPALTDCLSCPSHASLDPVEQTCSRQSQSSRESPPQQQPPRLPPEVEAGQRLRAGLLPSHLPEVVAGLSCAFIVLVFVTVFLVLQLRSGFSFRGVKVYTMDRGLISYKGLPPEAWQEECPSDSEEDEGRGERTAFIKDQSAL

What is called Ki is the dissociation constant of the complex between target and ligand, obtained from inhibition or displacement. As to `CC(=O)N[C@@H](CC(C)C)C(=O)N[C@@H](CC(C)C)C(=O)N[C@@H](CC(C)C)C(=O)N[C@@H](Cc1c[nH]c2ccccc12)C(=O)N[C@@H](CCCNC(=N)N)C(=O)N[C@H](C(=O)N[C@@H](CCCCN)C(=O)NCc1ccc(C(=N)N)cc1)C(C)C` (Ac-LLLWRVK-{NH(4-amidinobenzyl)}), the inhibition constant Ki at Furin worked out at 8 nM; in test [1], 2.8 nM. For the same molecule, the Ratio Ki in the test filed under Homo sapiens came out at 2.9. Further, the outcome in the test with DU-145 was inactive.

Turning to `CSCC[C@H](NC(=O)[C@H](CC(C)C)NC(=O)[C@H](CC(C)C)NC(C)=O)C(=O)N[C@@H](CC(C)C)C(=O)N[C@@H](CCCNC(=N)N)C(=O)N[C@H](C(=O)N[C@@H](CCCCN)C(=O)NCc1ccc(C(=N)N)cc1)C(C)C` (Ac-LLMLRVK-{NH(4-amidinobenzyl)}), the Ki at Furin stood at 18 nM; in test [1], 28 nM. The Ratio Ki in the test listed under Homo sapiens is 0.6. For the same molecule, in the test with DU-145, the outcome was inactive.

As for `CC(=O)N[C@@H](CC(C)C)C(=O)N[C@@H](CC(C)C)C(=O)N[C@@H](Cc1c[nH]c2ccccc12)C(=O)N[C@@H](CC(C)C)C(=O)N[C@@H](CCCNC(=N)N)C(=O)N[C@H](C(=O)N[C@@H](CCCCN)C(=O)NCc1ccc(C(=N)N)cc1)C(C)C` (Ac-LLWLRVK-{NH(4-amidinobenzyl)}), the Ki at Furin stood at 36 nM; in test [1] it was 44 nM. Besides, the Ratio Ki in the test filed under Homo sapiens was 0.8. In addition, the outcome in the test with DU-145 was inactive.

As to `CC(=O)N[C@@H](CC(C)C)C(=O)N[C@@H](CC(N)=O)C(=O)N[C@@H](CC(C)C)C(=O)N[C@@H](CC(C)C)C(=O)N[C@@H](CCCNC(=N)N)C(=O)N[C@H](C(=O)N[C@@H](CCCCN)C(=O)NCc1ccc(C(=N)N)cc1)C(C)C` (Ac-LNLLRVK-{NH(4-amidinobenzyl)}), the Ki came out at 1 nM on Furin and 4 nM in test [1]. In addition, the Ratio Ki in the test listed under Homo sapiens turned out to be 0.3. Also, the result in the test with DU-145 was inactive.

Consider `CC(=O)N1CCC[C@H]1C(=O)N[C@@H](CC(C)C)C(=O)N[C@@H](CC(C)C)C(=O)N[C@@H](CC(C)C)C(=O)N[C@@H](CCCNC(=N)N)C(=O)N[C@H](C(=O)N[C@@H](CCCCN)C(=O)NCc1ccc(C(=N)N)cc1)C(C)C` (Ac-PLLLRVK-{NH(4-amidinobenzyl)}), for which the Ki stood at 1.1 nM at Furin and 3 nM in test [1]. Besides, in the test filed under Homo sapiens, the Ratio Ki was determined as 0.4. The outcome with DU-145 was inactive.

Consider `CC(=O)N[C@@H](CC(C)C)C(=O)N[C@@H](CCCCN)C(=O)N[C@@H](CC(C)C)C(=O)N[C@@H](CC(C)C)C(=O)N[C@@H](CCCNC(=N)N)C(=O)N[C@H](C(=O)N[C@@H](CCCCN)C(=O)NCc1ccc(C(=N)N)cc1)C(C)C` (Ac-LKLLRVK-{NH(4-amidinobenzyl)}), for which the Ki at Furin came out at 0.6 nM; in test [1], 0.5 nM. Also, the Ratio Ki in the test filed under Homo sapiens stood at 1.2. In the test with DU-145, the result was inactive.

Turning to `CC(=O)N[C@@H](CC(N)=O)C(=O)N[C@@H](CC(C)C)C(=O)N[C@@H](CC(C)C)C(=O)N[C@@H](CC(C)C)C(=O)N[C@@H](CCCNC(=N)N)C(=O)N[C@H](C(=O)N[C@@H](CCCCN)C(=O)NCc1ccc(C(=N)N)cc1)C(C)C` (Ac-NLLLRVK-{NH(4-amidinobenzyl)}), the Ki at Furin is 3.1 nM; in test [1], 6 nM. For the same molecule, the Ratio Ki in the test listed under Homo sapiens was found to be 0.5. Besides, the result in the test on DU-145 was inactive.

On to `CSCC[C@H](NC(C)=O)C(=O)N[C@@H](CC(C)C)C(=O)N[C@@H](CC(C)C)C(=O)N[C@@H](CC(C)C)C(=O)N[C@@H](CCCNC(=N)N)C(=O)N[C@H](C(=O)N[C@@H](CCCCN)C(=O)NCc1ccc(C(=N)N)cc1)C(C)C` (Ac-MLLLRVK-{NH(4-amidinobenzyl)}), for which the Ki (at Furin; in test [1]) was 6 nM throughout. Moreover, the Ratio Ki in the test filed under Homo sapiens is 1. In the test with DU-145, the result was inactive.

Regarding `CC(=O)N[C@@H](CC(C)C)C(=O)N[C@@H](CC(C)C)C(=O)N[C@@H](CC(C)C)C(=O)N[C@H](C(=O)N[C@@H](CCCNC(=N)N)C(=O)N[C@H](C(=O)N[C@@H](CCCCN)C(=O)NCc1ccc(C(=N)N)cc1)C(C)C)[C@@H](C)O` (Ac-LLLTRVK-{NH(4-amidinobenzyl)}), the values for the Ki (on Furin; in test [1]) were 4.5 nM and 2.8 nM, respectively. Moreover, the Ratio Ki in the test listed under Homo sapiens is 1.6. Moreover, the result in the test with DU-145 was inactive.

Regarding `CC(=O)N[C@@H](CC(C)C)C(=O)N[C@@H](CCC(=O)O)C(=O)N[C@@H](CC(C)C)C(=O)N[C@@H](CC(C)C)C(=O)N[C@@H](CCCNC(=N)N)C(=O)N[C@H](C(=O)N[C@@H](CCCCN)C(=O)NCc1ccc(C(=N)N)cc1)C(C)C` (Ac-LELLRVK-{NH(4-amidinobenzyl)}), the Ki is 23 nM on Furin and 51 nM in test [1]. Further, in the test listed under Homo sapiens, the Ratio Ki came to 0.5. In addition, the outcome in the test with DU-145 was inactive.

Turning to `CC(=O)N[C@@H](CC(C)C)C(=O)N[C@@H](CC(C)C)C(=O)N[C@@H](CCC(N)=O)C(=O)N[C@@H](CC(C)C)C(=O)N[C@@H](CCCNC(=N)N)C(=O)N[C@H](C(=O)N[C@@H](CCCCN)C(=O)NCc1ccc(C(=N)N)cc1)C(C)C` (Ac-LLQLRVK-{NH(4-amidinobenzyl)}), the results for the Ki (at Furin; in test [1]) were 5 nM and 4.1 nM, respectively. Moreover, the Ratio Ki in the test filed under Homo sapiens came out at 1.2. The outcome in the test with DU-145 was inactive.

Take `CC(=O)N[C@@H](CC(C)C)C(=O)N[C@@H](CC(C)C)C(=O)N[C@@H](Cc1cnc[nH]1)C(=O)N[C@@H](CC(C)C)C(=O)N[C@@H](CCCNC(=N)N)C(=O)N[C@H](C(=O)N[C@@H](CCCCN)C(=O)NCc1ccc(C(=N)N)cc1)C(C)C` (Ac-LLHLRVK-{NH(4-amidinobenzyl)}): the Ki at Furin worked out at 4.8 nM; in test [1], 1.8 nM. For the same molecule, the Ratio Ki in the test listed under Homo sapiens was found to be 2.7. Besides, the result with DU-145 was inactive.

As to `CC(=O)N[C@@H](CC(C)C)C(=O)N[C@@H](CC(C)C)C(=O)N[C@@H](CC(C)C)C(=O)N[C@@H](C)C(=O)N[C@@H](CCCNC(=N)N)C(=O)N[C@H](C(=O)N[C@@H](CCCCN)C(=O)NCc1ccc(C(=N)N)cc1)C(C)C` (Ac-LLLARVK-{NH(4-amidinobenzyl)}), the Ki at Furin stood at 5 nM; in test [1], 4 nM. Further, the Ratio Ki in the test listed under Homo sapiens was 1.3. Besides, the result in the test with DU-145 was inactive.

For `CC(=O)N[C@@H](CC(C)C)C(=O)N[C@@H](CC(C)C)C(=O)NCC(=O)N[C@@H](CC(C)C)C(=O)N[C@@H](CCCNC(=N)N)C(=O)N[C@H](C(=O)N[C@@H](CCCCN)C(=O)NCc1ccc(C(=N)N)cc1)C(C)C` (Ac-LLGLRVK-{NH(4-amidinobenzyl)}), the Ki came to 16.7 nM on Furin and 21 nM in test [1]. In the test listed under Homo sapiens, the Ratio Ki came to 0.8. Further, in the test with DU-145, the outcome was inactive.

For `CC(=O)N[C@@H](CC(C)C)C(=O)N[C@@H](CCC(N)=O)C(=O)N[C@@H](CC(C)C)C(=O)N[C@@H](CC(C)C)C(=O)N[C@@H](CCCNC(=N)N)C(=O)N[C@H](C(=O)N[C@@H](CCCCN)C(=O)NCc1ccc(C(=N)N)cc1)C(C)C` (Ac-LQLLRVK-{NH(4-amidinobenzyl)}), the Ki on Furin worked out at 2.3 nM; in test [1], 3 nM. Further, in the test listed under Homo sapiens, the Ratio Ki amounted to 0.8. The result in the test with DU-145 was inactive.
